Test results as given in ChEMBL document CHEMBL2176873, “α-1-C-butyl-1,4-dideoxy-1,4-imino-l-arabinitol as a second-generation iminosugar-based oral α-glucosidase inhibitor for improving postprandial hyperglycemia” (J Med Chem, 2012).
pIC50: −log10 of the molar value. The source made the active and inactive calls. The rule behind the calls is not given here.

Tests used:
[1] = Inhibition of rat intestinal cellobiase using cellobiose as substrate
How it was run: (§1)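 Rat small-intestine brush border membrane preparation, assayed at pH 5.8 with the matching disaccharide as substrate (maltose at 25 mM). Incubation for 10–30 min at 37 °C, stopped by heating at 100 °C for 3 min and centrifuged. Released D-glucose in the supernatant was measured by glucose reagent absorbance at 505 nm.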

[2] = target: T1, Glucosylceramidase (Bos taurus) (UniProt Q2KHZ8); test: Inhibition of bovine liver beta-glucosidase at 1000 uM
T1 sequence (whole entry): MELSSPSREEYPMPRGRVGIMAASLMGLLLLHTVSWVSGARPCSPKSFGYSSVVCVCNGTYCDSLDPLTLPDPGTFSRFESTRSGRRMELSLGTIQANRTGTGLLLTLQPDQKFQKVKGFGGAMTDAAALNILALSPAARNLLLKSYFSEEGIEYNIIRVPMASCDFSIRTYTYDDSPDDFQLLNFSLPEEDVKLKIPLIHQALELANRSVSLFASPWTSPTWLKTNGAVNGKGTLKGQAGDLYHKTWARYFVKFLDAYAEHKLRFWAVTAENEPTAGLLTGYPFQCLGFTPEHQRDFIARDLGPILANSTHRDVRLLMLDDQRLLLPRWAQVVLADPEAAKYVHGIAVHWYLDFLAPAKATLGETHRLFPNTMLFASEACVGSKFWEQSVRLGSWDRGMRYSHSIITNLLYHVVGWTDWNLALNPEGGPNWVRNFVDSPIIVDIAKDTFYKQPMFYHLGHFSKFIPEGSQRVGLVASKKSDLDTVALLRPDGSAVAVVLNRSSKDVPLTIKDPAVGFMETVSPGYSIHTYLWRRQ

[3] = tested on: Mus musculus; test: Antihyperglycemic activity in overnight fasted ddY mouse assessed as decrease in blood glucose level at 0.25 mg/kg administered via stomach tube measured at 15 to 30 mins by maltose loading test relative to control; assay type: functional; set-up: scale not given: the % may be the effect or the level left
How it was run: (§2)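 Male ddY mice received maltose or sucrose (2.5 g/kg) with inhibitor in 0.9% NaCl by stomach tube; controls got saline only. Tail-vein blood glucose was read with a portable meter at 0, 15, 30, 60 and 120 min after loading.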

[4] = tested on: Mus musculus; test: Antihyperglycemic activity in overnight fasted ddY mouse assessed as decrease in blood glucose level at 0.25 mg/kg administered via stomach tube measured at 60 to 120 mins by maltose loading test relative to control; assay type: functional, organism-based; set-up: dose 0.25 mg/kg; how it was run: as §2
[5] = target: T2, Uncharacterized protein (Sus scrofa) (UniProt I3LIR5); test: Inhibition of porcine kidney trehalase at 1000 uM
T2 sequence (whole entry): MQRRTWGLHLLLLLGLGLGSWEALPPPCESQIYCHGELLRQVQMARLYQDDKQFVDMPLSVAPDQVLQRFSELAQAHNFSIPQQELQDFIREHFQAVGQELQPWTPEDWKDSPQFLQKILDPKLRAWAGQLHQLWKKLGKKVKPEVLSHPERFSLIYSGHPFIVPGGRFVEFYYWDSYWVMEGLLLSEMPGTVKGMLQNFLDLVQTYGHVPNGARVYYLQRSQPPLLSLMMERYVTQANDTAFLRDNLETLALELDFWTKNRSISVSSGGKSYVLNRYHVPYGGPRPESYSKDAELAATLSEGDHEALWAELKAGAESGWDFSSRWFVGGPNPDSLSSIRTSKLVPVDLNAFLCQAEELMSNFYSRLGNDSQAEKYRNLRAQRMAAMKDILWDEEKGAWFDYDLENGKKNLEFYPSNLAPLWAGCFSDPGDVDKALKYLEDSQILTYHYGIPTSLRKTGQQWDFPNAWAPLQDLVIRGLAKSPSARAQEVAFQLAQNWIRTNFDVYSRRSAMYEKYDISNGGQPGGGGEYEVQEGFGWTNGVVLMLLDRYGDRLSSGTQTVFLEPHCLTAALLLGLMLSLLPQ

[6] = target: T3, Lysosomal acid glucosylceramidase (Homo sapiens) (UniProt P04062); test: Inhibition of human beta-glucocerebrosidase at 1000 uM
T3 sequence (whole entry): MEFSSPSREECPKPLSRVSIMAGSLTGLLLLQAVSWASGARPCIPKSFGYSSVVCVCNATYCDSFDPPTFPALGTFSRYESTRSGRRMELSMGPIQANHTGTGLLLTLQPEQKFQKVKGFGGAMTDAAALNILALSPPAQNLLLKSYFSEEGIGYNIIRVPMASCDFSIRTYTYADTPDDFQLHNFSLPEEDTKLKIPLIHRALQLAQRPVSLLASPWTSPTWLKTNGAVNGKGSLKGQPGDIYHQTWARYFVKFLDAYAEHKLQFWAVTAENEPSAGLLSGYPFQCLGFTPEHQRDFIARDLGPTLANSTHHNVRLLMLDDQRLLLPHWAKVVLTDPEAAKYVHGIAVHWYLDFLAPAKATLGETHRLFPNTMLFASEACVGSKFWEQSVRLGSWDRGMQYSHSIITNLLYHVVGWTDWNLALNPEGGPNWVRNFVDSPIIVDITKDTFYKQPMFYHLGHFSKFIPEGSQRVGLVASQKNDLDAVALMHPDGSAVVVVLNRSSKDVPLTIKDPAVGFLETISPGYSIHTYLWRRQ

[7] = species on record: Rattus norvegicus; test: Inhibition of rat intestinal cellobiase using cellobiose as substrate at 1000 uM; how it was run: as §1
[8] = tested on: Mus musculus; test: Antihyperglycemic activity in overnight fasted ddY mouse assessed as decrease in blood glucose level at 0.1 mg/kg administered via stomach tube after 60 mins by sucrose loading test relative to control; assay type: functional; set-up: scale not given: the % may be the effect or the level left; how it was run: as §2
[9] = target: Lysosomal alpha-glucosidase (Homo sapiens) (UniProt P10253); test: Inhibition of alpha-glucosidase in human HepG2 cells assessed as increase in expression of immature high mannose type N-linked oligosachcharides at 500 uM after 48 hrs by MALDI-TOF MS analysis relative to untreated control; assay type: cell-based
How it was run: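 HepG2 cells were grown in low-glucose DMEM with 10% FCS at 37 °C, 5% CO2, and treated 48 h with 500 μM compound. Homogenates in 0.5% Triton X-100 were DTT-reduced, alkylated with iodoacetamide, trypsinized and PNGase F-released (37 °C, 16 h). Glycans were captured on hydrazide beads, methyl-esterified, released as aoWR derivatives, and profiled by MALDI-TOF MS; proportions were compared with untreated cells.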

[10] = tested on: Mus musculus; test: Antihyperglycemic activity in overnight fasted ddY mouse assessed as decrease in blood glucose level at 0.5 mg/kg administered via stomach tube after 60 mins by sucrose loading test relative to control; assay type: functional; set-up: scale not given: the % may be the effect or the level left; how it was run: as §2
[11] = target: T4, Beta-galactosidase (Bos taurus) (UniProt Q58D55); test: Inhibition of bovine liver beta-galactosidase at 1000 uM
T4 sequence (whole entry): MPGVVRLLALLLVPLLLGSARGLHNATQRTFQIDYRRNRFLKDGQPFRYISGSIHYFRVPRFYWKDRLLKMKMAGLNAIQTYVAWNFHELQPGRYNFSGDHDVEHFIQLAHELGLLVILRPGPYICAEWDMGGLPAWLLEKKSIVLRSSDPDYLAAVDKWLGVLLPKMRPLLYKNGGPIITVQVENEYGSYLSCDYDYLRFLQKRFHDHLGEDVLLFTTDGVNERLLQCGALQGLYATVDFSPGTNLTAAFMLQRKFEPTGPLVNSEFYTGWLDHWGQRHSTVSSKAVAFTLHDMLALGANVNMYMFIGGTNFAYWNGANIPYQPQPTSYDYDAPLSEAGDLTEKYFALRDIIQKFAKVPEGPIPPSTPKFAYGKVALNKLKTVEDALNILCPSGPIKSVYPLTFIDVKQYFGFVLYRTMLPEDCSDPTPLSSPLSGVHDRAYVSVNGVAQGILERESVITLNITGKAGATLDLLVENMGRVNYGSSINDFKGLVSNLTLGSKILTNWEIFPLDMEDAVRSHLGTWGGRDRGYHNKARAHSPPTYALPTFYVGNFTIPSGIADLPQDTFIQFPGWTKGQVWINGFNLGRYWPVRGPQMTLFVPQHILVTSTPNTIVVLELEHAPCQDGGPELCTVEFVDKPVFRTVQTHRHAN

[12] = target: T5, Trehalase (Rattus norvegicus) (UniProt O70282); test: Inhibition of rat intestinal trehalase at 1000 uM
T5 sequence (whole entry): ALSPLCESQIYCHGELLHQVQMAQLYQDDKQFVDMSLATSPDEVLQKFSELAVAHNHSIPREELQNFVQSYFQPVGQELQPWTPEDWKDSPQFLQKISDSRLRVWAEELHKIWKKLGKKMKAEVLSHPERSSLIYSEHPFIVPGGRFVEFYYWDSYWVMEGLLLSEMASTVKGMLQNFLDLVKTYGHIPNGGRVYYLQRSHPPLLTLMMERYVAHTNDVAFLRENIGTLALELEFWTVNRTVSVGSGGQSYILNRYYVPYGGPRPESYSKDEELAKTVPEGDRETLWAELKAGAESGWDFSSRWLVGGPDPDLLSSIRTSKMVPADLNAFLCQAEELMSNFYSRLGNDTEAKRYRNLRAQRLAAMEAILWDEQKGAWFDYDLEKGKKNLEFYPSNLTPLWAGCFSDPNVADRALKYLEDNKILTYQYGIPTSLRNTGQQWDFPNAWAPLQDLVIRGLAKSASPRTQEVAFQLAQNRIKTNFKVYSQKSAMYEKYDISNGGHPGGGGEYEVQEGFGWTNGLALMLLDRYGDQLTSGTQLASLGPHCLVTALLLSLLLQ

[13] = target: T6, Sucrase-isomaltase, intestinal (Rattus norvegicus, UniProt P23739); test: Inhibition of rat intestinal isomaltase […] as substrate
T6 sequence (P23739 1-1013 limits assumed): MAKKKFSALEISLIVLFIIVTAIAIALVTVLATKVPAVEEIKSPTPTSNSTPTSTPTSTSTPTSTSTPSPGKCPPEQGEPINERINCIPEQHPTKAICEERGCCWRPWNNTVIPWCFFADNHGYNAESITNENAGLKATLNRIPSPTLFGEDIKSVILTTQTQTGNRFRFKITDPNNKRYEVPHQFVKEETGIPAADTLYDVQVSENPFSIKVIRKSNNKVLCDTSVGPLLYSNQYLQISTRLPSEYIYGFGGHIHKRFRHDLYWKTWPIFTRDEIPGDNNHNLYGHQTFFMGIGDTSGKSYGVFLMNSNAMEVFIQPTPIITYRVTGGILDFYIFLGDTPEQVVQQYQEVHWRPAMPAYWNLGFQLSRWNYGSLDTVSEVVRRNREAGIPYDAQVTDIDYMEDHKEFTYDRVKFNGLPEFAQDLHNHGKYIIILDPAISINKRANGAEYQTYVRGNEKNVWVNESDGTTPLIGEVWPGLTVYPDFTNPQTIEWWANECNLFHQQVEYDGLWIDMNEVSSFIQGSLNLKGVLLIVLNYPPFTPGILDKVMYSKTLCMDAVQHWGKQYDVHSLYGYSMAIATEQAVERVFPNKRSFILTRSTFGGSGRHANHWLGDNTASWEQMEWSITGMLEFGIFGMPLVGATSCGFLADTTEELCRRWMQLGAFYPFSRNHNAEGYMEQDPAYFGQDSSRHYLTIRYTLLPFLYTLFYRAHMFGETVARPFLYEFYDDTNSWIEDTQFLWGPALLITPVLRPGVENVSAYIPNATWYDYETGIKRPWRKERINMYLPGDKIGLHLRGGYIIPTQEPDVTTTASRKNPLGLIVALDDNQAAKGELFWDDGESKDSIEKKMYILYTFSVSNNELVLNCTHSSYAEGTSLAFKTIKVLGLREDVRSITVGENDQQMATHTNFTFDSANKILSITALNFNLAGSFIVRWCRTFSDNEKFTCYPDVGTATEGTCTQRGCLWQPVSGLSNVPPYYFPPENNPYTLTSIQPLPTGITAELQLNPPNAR
T6 sequence (P23739 1014-1841 limits assumed): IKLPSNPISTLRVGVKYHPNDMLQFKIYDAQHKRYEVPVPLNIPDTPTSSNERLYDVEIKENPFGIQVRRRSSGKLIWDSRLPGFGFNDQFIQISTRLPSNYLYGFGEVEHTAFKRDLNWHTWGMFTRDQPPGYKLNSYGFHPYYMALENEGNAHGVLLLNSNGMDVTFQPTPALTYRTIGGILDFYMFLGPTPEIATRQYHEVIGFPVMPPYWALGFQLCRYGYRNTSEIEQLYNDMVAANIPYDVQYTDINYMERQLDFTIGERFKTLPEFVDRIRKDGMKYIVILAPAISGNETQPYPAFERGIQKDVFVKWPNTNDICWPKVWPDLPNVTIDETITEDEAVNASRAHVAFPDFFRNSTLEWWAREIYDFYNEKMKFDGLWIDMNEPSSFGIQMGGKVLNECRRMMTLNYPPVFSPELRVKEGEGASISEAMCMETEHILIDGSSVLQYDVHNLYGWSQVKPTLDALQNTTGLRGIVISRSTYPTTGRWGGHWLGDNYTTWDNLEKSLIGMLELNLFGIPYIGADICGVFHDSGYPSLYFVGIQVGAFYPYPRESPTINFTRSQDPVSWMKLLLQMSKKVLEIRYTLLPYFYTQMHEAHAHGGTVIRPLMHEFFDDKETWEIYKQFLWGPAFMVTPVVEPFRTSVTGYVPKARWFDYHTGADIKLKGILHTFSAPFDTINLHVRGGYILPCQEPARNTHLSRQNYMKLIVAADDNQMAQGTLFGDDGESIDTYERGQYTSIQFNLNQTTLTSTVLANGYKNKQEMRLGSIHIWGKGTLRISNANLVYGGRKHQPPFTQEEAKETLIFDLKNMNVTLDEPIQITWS

[14] = target: T6, Sucrase-isomaltase, intestinal; test: Inhibition of rat intestinal sucrase using sucrose as substrate
[15] = target: Lactase/phlorizin hydrolase (Rattus norvegicus) (UniProt Q02401); test: Inhibition of rat intestinal lactase using lactose as substrate at 1000 uM
Chain of Lactase/phlorizin hydrolase (Rattus norvegicus) (Q02401 868-1928 limits assumed): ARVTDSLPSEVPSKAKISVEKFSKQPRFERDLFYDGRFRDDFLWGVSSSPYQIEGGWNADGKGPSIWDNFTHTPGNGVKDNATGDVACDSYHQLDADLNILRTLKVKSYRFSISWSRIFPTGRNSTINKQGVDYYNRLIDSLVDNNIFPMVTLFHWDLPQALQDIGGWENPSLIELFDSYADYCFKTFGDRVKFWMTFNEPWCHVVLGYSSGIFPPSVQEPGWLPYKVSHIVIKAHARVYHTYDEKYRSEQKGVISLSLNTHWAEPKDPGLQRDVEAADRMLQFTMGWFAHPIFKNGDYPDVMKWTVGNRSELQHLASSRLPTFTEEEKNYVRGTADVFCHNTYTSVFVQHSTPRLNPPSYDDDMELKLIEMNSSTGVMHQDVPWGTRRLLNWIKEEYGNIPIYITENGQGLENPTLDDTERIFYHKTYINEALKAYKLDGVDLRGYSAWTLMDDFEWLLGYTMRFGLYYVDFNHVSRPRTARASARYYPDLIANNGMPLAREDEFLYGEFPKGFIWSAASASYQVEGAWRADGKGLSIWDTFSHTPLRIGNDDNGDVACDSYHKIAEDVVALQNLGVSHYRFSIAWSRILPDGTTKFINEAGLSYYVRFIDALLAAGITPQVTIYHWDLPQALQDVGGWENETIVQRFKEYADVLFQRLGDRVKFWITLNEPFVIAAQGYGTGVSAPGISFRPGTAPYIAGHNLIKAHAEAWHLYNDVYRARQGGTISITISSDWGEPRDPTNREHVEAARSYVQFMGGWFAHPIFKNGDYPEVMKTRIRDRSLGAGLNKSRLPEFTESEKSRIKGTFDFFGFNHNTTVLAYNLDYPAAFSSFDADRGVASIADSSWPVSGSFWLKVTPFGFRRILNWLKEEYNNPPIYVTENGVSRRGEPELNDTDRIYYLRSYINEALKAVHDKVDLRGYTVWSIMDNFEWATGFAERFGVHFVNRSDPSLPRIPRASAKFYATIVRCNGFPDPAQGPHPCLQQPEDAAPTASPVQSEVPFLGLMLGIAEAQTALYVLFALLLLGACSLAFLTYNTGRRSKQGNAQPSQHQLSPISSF

[16] = target: T7, Uncharacterized protein (Sus scrofa, UniProt I3LIR5); test: Inhibition of porcine kidney trehalase
T7 sequence (I3LIR5 whole entry): T2 sequence (whole entry)

[17] = target: T8, Trehalase (Rattus norvegicus, UniProt O70282); test: Inhibition of rat intestinal trehalase
T8 sequence (O70282 whole entry): T5 sequence (whole entry)

Row | SMILES | inhibition [2] [%] | inhibition [7] [%] | inhibition [11] [%] | pIC50 [13] | pIC50 [14] | also measured
2 | CC(C)CCC[C@@H]1N[C@@H](CO)[C@H](O)[C@H]1O |  |  |  | 4.92 | 6.62 | 
3 | CCCCN1C[C@H](O)[C@@H](O)[C@H](O)[C@H]1CO | < 50 | < 50 | < 50 |  |  | pIC50 [16]: 4.44; pIC50 [17]: 4.42

More lines, main results first:

Row | inhibition [2] [%] | inhibition [7] [%] | inhibition [11] [%] | pIC50 [13] | pIC50 [14] | SMILES | also measured
4 | < 50 | < 50 | < 50 |  |  | CCCC[C@@H]1N[C@@H](CO)[C@H](O)[C@H]1O | Activity [3]: 43.9%; Activity [4]: inactive; inhibition [5]: < 50%; inhibition [6]: < 50%; Activity [8]: 49.1%; inhibition [9]: inactive; Activity [10]: 69.2%; inhibition [12]: < 50%
5 |  |  |  | 6.11 | 6.21 | OC[C@@H]1N[C@@H](CO)[C@H](O)[C@H]1O | 
6 |  |  |  | 4.85 | 6.51 | OC[C@@H]1N[C@@H](CCCCc2ccccc2)[C@H](O)[C@H]1O | 
7 | < 50 | < 50 | < 50 | 4.27 | 4.14 | CCCCN1C[C@H](O)[C@@H](O)[C@@H]1CO | inhibition [15]: < 50%; inhibition [5]: < 50%; inhibition [6]: < 50%; inhibition [12]: < 50%
8 |  |  |  |  | 6.18 | C[C@@]1(CO)NC[C@H](O)[C@H]1O | 
